{
  "source": "ChEMBL document CHEMBL4007505",
  "about": "(J Med Chem, 2017)",
  "key": {"[1]": {"target": "T1, Alpha-1B adrenergic receptor (Homo sapiens, UniProt P35368)", "T1 sequence (P35368 whole entry)": "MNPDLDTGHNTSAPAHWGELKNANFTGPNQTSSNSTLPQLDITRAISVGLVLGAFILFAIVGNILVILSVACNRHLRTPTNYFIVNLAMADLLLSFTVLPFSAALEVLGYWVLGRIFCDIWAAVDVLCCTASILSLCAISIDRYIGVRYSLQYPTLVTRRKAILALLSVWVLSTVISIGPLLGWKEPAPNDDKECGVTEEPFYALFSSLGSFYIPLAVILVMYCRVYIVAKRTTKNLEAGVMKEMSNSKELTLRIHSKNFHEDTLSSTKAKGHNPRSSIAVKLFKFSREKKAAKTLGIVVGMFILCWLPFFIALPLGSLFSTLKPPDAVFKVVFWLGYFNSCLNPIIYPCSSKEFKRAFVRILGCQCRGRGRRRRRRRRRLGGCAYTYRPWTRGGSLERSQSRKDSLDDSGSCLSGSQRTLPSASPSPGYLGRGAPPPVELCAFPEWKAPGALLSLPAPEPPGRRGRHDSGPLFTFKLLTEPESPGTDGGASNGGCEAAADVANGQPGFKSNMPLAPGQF", "assay": "Displacement of [3H]Prazosin from human adrenergic alpha1B receptor"}, "Adenosine receptor A3 [2]": {"target": "T2, Adenosine receptor A3 (Homo sapiens, UniProt P0DMS8)", "T2 sequence (P0DMS8 whole entry)": "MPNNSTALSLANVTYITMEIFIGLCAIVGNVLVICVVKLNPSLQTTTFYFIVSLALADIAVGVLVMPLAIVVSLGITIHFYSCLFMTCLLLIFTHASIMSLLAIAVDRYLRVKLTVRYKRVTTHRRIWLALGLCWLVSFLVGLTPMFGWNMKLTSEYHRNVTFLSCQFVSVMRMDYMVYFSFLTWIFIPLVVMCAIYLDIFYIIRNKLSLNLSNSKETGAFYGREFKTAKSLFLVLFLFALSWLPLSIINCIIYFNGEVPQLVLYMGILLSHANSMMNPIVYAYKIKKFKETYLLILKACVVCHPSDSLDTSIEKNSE", "assay": "Displacement of [125I]N6-(4-amino-3-iodobenzyl)adenosine-5'-N-methyluronamide from human A3AR expressed in HEK293T cells pre-incubated for 10 mins before radioligand addition and measured 90 mins after radioligand addition by micro beta scintillation counting analysis relative to control", "format": "cell-based, HEK-293T"}, "Adenosine receptor A3 [3]": {"target": "T3, Adenosine receptor A3 (Mus musculus, UniProt Q61618)", "T3 sequence (Q61618 whole entry)": "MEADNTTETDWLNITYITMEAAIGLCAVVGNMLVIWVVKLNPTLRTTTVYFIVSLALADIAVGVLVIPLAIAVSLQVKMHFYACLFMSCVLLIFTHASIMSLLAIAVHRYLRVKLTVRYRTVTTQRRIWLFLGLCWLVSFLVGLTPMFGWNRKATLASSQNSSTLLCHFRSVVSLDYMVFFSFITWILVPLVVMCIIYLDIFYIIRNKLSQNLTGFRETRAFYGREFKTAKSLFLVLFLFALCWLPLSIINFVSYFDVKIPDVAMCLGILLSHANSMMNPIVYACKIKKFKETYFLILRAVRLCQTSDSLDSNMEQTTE", "assay": "Displacement of [125I]N6-(4-amino-3-iodobenzyl)adenosine-5'-N-methyluronamide from mouse A3AR expressed in HEK293T cells pre-incubated for 10 mins before radioligand addition and measured 90 mins after radioligand addition by micro beta scintillation counting analysis relative to control", "format": "cell-based"}, "[4]": {"target": "Sodium-dependent noradrenaline transporter (Homo sapiens, UniProt P23975)", "sequence (P23975 whole entry)": "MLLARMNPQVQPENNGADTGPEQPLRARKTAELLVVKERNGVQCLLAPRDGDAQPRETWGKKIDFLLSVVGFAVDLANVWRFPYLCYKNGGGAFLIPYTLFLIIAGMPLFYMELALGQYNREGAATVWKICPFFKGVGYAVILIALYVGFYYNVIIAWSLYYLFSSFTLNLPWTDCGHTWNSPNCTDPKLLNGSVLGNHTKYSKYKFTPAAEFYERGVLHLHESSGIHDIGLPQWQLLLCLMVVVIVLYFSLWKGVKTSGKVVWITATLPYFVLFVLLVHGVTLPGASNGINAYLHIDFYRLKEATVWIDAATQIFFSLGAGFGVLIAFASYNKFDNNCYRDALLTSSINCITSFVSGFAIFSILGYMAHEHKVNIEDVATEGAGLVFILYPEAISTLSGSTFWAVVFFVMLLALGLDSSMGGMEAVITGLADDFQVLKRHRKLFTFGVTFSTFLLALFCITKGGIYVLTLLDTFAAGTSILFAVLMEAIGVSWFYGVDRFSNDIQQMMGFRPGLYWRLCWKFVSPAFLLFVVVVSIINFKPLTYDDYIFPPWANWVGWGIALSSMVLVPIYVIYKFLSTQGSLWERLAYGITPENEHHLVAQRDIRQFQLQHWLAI", "assay": "Enhancing of [3H]mazindol binding to recombinant human NET expressed in HEK293 cell membranes preincubated for 10 mins followed by radioligand addition measured after 90 mins by micro beta scintillation counting analysis"}, "[5]": {"target": "Sodium-dependent dopamine transporter (Homo sapiens, UniProt Q01959)", "sequence (Q01959 whole entry)": "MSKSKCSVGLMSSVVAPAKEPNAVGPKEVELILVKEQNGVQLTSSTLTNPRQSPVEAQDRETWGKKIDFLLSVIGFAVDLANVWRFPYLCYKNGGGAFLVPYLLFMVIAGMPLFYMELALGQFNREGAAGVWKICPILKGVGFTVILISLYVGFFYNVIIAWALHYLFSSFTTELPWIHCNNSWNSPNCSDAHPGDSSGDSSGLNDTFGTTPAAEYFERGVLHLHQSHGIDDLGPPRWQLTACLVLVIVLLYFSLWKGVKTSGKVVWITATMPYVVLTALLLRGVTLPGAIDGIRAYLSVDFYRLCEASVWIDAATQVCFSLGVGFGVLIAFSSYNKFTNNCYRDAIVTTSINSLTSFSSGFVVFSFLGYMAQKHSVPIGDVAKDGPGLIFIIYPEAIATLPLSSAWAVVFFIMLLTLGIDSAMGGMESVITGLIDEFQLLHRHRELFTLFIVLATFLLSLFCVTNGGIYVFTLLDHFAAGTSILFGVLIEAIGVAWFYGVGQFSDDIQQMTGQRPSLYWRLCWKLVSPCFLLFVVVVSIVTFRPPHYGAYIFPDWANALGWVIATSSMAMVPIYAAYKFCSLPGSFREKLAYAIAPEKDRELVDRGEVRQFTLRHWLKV", "assay": "Enhancing of [3H]mazindol binding to recombinant human DAT expressed in HEK293 cell membranes preincubated for 10 mins followed by radioligand addition measured after 90 mins by micro beta scintillation counting analysis", "parameters": "concentration or dose not given beside the values", "outline": "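Membranes of HEK-293 cells stably expressing hDAT, hNET or hSERT. […] Compound preincubated 10 min at room temperature, then [125I]23 (40-80 pM final) or [3H]26 (1-3 nM for DAT and NET, 10-13 nM for SERT) added. Incubated 90 min at room temperature in the dark, then filtered. EC50 or Ki; mean ± SEM.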"}, "[6]": {"target": "T4, Alpha-2C adrenergic receptor (Homo sapiens, UniProt P18825)", "T4 sequence (P18825 whole entry)": "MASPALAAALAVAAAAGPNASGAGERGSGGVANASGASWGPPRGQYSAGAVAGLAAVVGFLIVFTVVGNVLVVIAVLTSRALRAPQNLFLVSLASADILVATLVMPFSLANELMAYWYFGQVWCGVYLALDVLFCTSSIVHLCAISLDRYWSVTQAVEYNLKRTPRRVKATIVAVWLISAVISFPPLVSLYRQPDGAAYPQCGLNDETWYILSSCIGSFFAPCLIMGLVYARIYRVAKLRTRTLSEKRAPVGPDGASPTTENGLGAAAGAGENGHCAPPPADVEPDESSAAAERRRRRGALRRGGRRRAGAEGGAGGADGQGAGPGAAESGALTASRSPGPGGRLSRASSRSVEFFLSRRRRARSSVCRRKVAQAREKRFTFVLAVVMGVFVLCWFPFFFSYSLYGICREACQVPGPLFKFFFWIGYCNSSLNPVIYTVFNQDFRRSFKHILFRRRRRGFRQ", "assay": "Displacement of [3H]Rauwolscine from human adrenergic alpha2C receptor"}},
  "note": "The source made the active and inactive calls. No cut-off for these calls is given here.",
  "data": [
    {"smiles": "CNc1nc(C#Cc2ccc(Cl)s2)nc2c1ncn2[C@@H]1O[C@H](C(=O)OC)[C@@H](O)[C@H]1O", "values": [
      {"measurement": "Ki", "setting": "[1]", "result": "> 10000", "unit": "nM"},
      {"measurement": "Ki", "setting": "Adenosine receptor A3 [2]", "result": 11.5, "unit": "nM"},
      {"measurement": "Ki", "setting": "Adenosine receptor A3 [3]", "result": 34, "unit": "nM"},
      {"measurement": "Activity", "setting": "[4]", "result": "inactive"},
      {"measurement": "Activity", "setting": "[5]", "result": 269, "unit": "%"},
      {"measurement": "EC50", "setting": "[5]; read-out: EC50", "result": 860, "unit": "nM"},
      {"measurement": "Ki", "setting": "[6]", "result": "> 10000", "unit": "nM"}
    ]}
  ]
}
